Test results as given in the EternaBench riboswitch data.

Experiments:
[1] = tested on: MS2 coat protein; assay: apparent Kd, MS2 coat protein; higher = weaker binding; RNA-MaP array; tryptophan 2.4 mM where present
How it was run: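 The apparent Kd is the median of filtered binding-curve fits, one per cluster, to green signal normalised to red-channel RNA signal and control-cluster median Fmax. The clusters were on Illumina sequencing chips, and stalled E. coli RNA polymerase had transcribed the designs on them. Titration used SNAP-549-labelled MS2 coat protein from 0.7 or 1.5 nM, doubling to 3 µM, without and then with constant ligand, in 100 mM Tris-HCl pH 7.5, 80 mM KCl, 4 mM MgCl2, BSA, DTT, yeast tRNA and Tween-20.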

[2] = tested on: MS2 coat protein; assay: apparent Kd, MS2 coat protein; higher = weaker binding; RNA-MaP array
How it was run: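 Incubations were done at room temperature with fluorescently labeled MS2 coat protein at 1.5 nM to 3 μM and designed RNAs transcribed on an Illumina sequencing chip from sequenced DNA templates, with or without input ligand. Apparent Kd is the median of binding curves fitted for each cluster. Designs with fewer than 10 measured clusters were excluded.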

[3] = designed as: ON switch for tryptophan, no ligand
[4] = ligand present: tryptophan, designed as: ON switch for tryptophan
[5] = designed as: OFF switch for tryptophan, no ligand
[6] = ligand present: tryptophan, designed as: OFF switch for tryptophan
[7] = designed as: OFF switch for flavin mononucleotide, no ligand
[8] = ligand present: flavin mononucleotide, designed as: OFF switch for flavin mononucleotide
[9] = designed as: ON switch for flavin mononucleotide, no ligand
[10] = ligand present: flavin mononucleotide, designed as: ON switch for flavin mononucleotide
[11] = designed as: OFF switch for theophylline, no ligand
[12] = ligand present: theophylline, designed as: OFF switch for theophylline

AGGUACAGCAGGUGAUUCUGGCUGUACCAACGAGGACCGGUACGGCCGCCACUCGAAUAAACAUGAGGAUCACCCAUGUACAAAU
apparent Kd [1, 3]: 24.6 nM | apparent Kd [1, 4]: 21.6 nM

AACAUGAGGAUCACCCAUGUCCCAUGUGAACGAGGACCGGUACGGCCGCCACUCGAAUGAGGCGGCACAUGAGGAUCACCCACAU
apparent Kd [1, 3]: 131 nM | apparent Kd [1, 4]: 196 nM

AAAAUAAAAUAAAAGGUGGAAAUAAGGCGGCGAGGACCGGUACGGCCGCCACUCGCGUACAUGAGGAUCACCCAUGUCUGAAAAU
apparent Kd [1, 3]: 22.4 nM | apparent Kd [1, 4]: 27.4 nM

GUGCCGCAUUCACAUGAGGAUCACCCAUGUCGAGGACCGGUACGGCCGCCACUCGACGUGCUUACAGGUCCUUUAAGGCCCAAUA
apparent Kd [1, 5]: 92.8 nM | apparent Kd [1, 6]: 43.8 nM

ACCGAAAGCUCACAUGAGGAUCACCCAUGUCGAGGACCGGUACGGCCGCCACUCGGCAAAUAUAAGGGUGGACGCGUCUCUGCGU
apparent Kd [1, 5]: 39 nM | apparent Kd [1, 6]: 79.8 nM

UGUCAGCGAAAGUUGACAUGUUGAACCGGUCGAGGACCGGUACGGCCGCCACUCGAUCUCUCGUACAUGAGGAUCACCCAUGUCG
apparent Kd [1, 3]: 11.5 nM | apparent Kd [1, 4]: 10.7 nM

ACGUUUUAGUCGGCCGCCACUGUUUUCAUGUUCAACAUGAGGAUCACCCAUGUACCUUUUUUUAUCAGGACCGGGACGUAAUAGA
apparent Kd [1, 3]: 68.5 nM | apparent Kd [1, 4]: 27.4 nM

UUCUUUAAGUCGGCCGCCACUGAAACAUGAGGAUCACCCAUGUAAAUUUGGGAGUAGUUAUAUUACAGGACCGGGACUAUAGUAA
apparent Kd [1, 5]: 41.5 nM | apparent Kd [1, 6]: 83 nM

AGCCACUCGAGUGAUCCUCACGAGUGGCUACGAGGACCGGUACGGCCGCCACUCGAAUUAACAUGAGGAUCACCCAUGUAAUCUA
apparent Kd [1, 3]: 81 nM | apparent Kd [1, 4]: 53.8 nM

UAAACUACACAUGAGGAUCACCCAUGUGGCCGAGGACCGGUACGGCCGCCACUCGUGUGUUAAUAAAAGAACUGCAAGGUUCUUC
apparent Kd [1, 3]: 174 nM | apparent Kd [1, 4]: 73.1 nM

CUCAUCCACGCGGCCGCCACUAUAUUGUGGUGUGAAUGUGACGUAUUACAUGAGGAUCACCCAUGUAGGACCGGGCGUGGAUGAG
apparent Kd [1, 5]: 75.4 nM | apparent Kd [1, 6]: 168 nM

AGCAACAAGUCGGCCGCCACUCAUUUAACAUGAGGAUCACCCAUGUGAAUAACAUGAUUGUAAUAGAGGACCGGGACAGUUGCAU
apparent Kd [1, 3]: 62.5 nM | apparent Kd [1, 4]: 31 nM

GUUGGACUUUCGGCCGCCACUGAGAGAGUCAUGUGAACAUGAGGAUCACCCAUGUAAUAUAUAUACAGGACCGGGAGGGUUGUAA
apparent Kd [1, 5]: 13.3 nM | apparent Kd [1, 6]: 9.9 nM

ACUUCGCAUAGGAAAACUAUGUGAAGAAAUCGAGGACCGGUACGGCCGCCACUCGUCCUCAACAUGAGGAUCACCCAUGUAAUAA
apparent Kd [1, 5]: 20.1 nM | apparent Kd [1, 6]: 37.8 nM

UCGUGCAGAGCGGCCGCCACUGUAUUGCGUGCGGAUGACGGAACAUGAGGAUCACCCAUGUUGUUUAGGACCGGGCUUGCCACCA
apparent Kd [1, 5]: 12.7 nM | apparent Kd [1, 6]: 13.9 nM

AGCACGGUGAUGGUAGCCGGACGAUAAGUACGAGGACCGGUACGGCCGCCACUCGAAGUCCUACGACAUGAGGAUCACCCAUGUA
apparent Kd [1, 3]: 33.2 nM | apparent Kd [1, 4]: 37.9 nM

AGGUACGGAAUCCUCAUGUAGUCGUACCAACGAGGACCGGUACGGCCGCCACUCGAAUAAACAUGAGGAUCACCCAUGUAAUAAU
apparent Kd [1, 3]: 34.4 nM | apparent Kd [1, 4]: 19.7 nM

GGGACAUGAGGAUCACCCAUGUACCGGUCCCGAGGACCGGUACGGCCGCCACUCGAUGACCUCAUAGUCUGCCUGAGCAGCAGAC
apparent Kd [1, 3]: 41.3 nM | apparent Kd [1, 4]: 119 nM

AACAUGAGGAUCACCCAUGUACCUUUCGAUCGAGGACCGGUACGGCCGCCACUCGAAAACAUGAGGAUCACCCAUGUUCAACAGG
apparent Kd [1, 3]: 145 nM | apparent Kd [1, 4]: 87.4 nM

GGAGUAGGAAACUAUUCCAAUCCUCGUGAACGAGGACCGGUACGGCCGCCACUCGAUAAAUAAAUACAUGAGGAUCACCCAUGUU
apparent Kd [1, 5]: 68.8 nM | apparent Kd [1, 6]: 118 nM

GGCACAUAGUCGGCCGCCACUAGAAUAAGAUGGAAUAACAUGAGGAUCACCCAUGUAAAAGGGACUAGGACCGGGACUAUGUGCC
apparent Kd [1, 5]: 13.7 nM | apparent Kd [1, 6]: 11.9 nM

AACGAGUGGCGGCCAUUGGGUGAUCCUCUACGAGGACCGGUACGGCCGCCACUCGAUAACAUGAGGAUCACCCAUGUGCCGAUAA
apparent Kd [1, 5]: 124 nM | apparent Kd [1, 6]: 133 nM

CGUAUUGGAAACAGUACGAGUGAUCCGGUCCGAGGACCGGUACGGCCGCCACUCGAAAUUAAUAAACAUGAGGAUCACCCAUGUA
apparent Kd [1, 5]: 17.8 nM | apparent Kd [1, 6]: 26.8 nM

GAUUUAACAAAAGUUAGAUCAGUGGGUGAACGAGGACCGGUACGGCCGCCACUCGGACAUGAGGAUCACCCAUGUCCAUGUGAAA
apparent Kd [1, 5]: 17.8 nM | apparent Kd [1, 6]: 43.1 nM

UUCGUUGGCGAUCUGGGUUUACCAGAUCGGCGAGGACCGGUACGGCCGCCACUCGUGUUUUCUUUACAUGAGGAUCACCCAUGUU
apparent Kd [1, 3]: 19.2 nM | apparent Kd [1, 4]: 15.2 nM

AAACAUGAGGAUCACCCAUGUAUGUUAUUACGAGGACCGGUACGGCCGCCACUCGAUAGAGUAGAAGUAAAUUGUAAUUCAUGUU
apparent Kd [1, 5]: 14.3 nM | apparent Kd [1, 6]: 15.9 nM

CCGGCCAAUUAGAAAUUAAUUGGCCGGAAACGAGGACCGGUACGGCCGCCACUCGUGGCGGGAGAAACAUGAGGAUCACCCAUGU
apparent Kd [1, 5]: 40 nM | apparent Kd [1, 6]: 26 nM

CGUGUAGGGUAGGAUAUUCGAACACCACAAGGAGAAGAAGGACCUACAUGAGGAUCACCCAUGUGGUUAAUGGC
apparent Kd [2, 7]: 112 nM | apparent Kd [2, 8]: 225 nM

GGUCAACGAUUUUACAUGAGGAUCACCCAUGUUACGGUCGCCGAGGAUAUGUCAGGAUUAUCACAACAGAAGGCGGAAGACACC
apparent Kd [2, 9]: 16.5 nM | apparent Kd [2, 10]: 9.4 nM

GUCAUCUGUUUAGGAUAUGCGGUAGACACCGGGCGAGAAACAUGAGGAUCACCCAUGUUCGGAUUGCAGAAGGAAACGGCAAUA
apparent Kd [2, 9]: 13.6 nM | apparent Kd [2, 10]: 17 nM

GUGCAGUUAUUAGGAUAUAAGACAUGGGACAUGAGGAUCACCCAUGUCGUAAGAAAUACCGUUGAUUAGAAGGAAUUCCGGCAC
apparent Kd [2, 9]: 1010 nM | apparent Kd [2, 10]: 283 nM

AACGGUUUUUAGAAGGGCGUCAGGGACCUUGGACAUGAGGAUCACCCAUGUGUGCAGACACCUGCGCAGGAUAUAAGUUCUCUA
apparent Kd [2, 7]: 12.6 nM | apparent Kd [2, 8]: 9.53 nM

GCACAAUUAGGAUAUACAUGGGUAUAGGGUGAGACGAAUGCACAUGAGGAUCACCCAUGUAGAAGGAAUCGUCA
apparent Kd [2, 7]: 303 nM | apparent Kd [2, 8]: 332 nM

GCAGUGCGUGAGGAUAUGUGAGUGAACACACACACAGAAGGCACAACAUGAGGAUCACCCAUGUUCCUGGUGCC
apparent Kd [2, 7]: 7.62 nM | apparent Kd [2, 8]: 7.95 nM

AUUCAUUGAAACAUGAGGAUCACCCAUGUACACUGGCACUUACAGGAUAUUGAAUAUGGAAGUCGCAAGAAGGGUAACGUGAUC
apparent Kd [2, 9]: 112 nM | apparent Kd [2, 10]: 57 nM

UGUACAUGAGGAUCACCCAUGUUUGUAUCUUUAUCCGCGCGCAGAAGGUAGCCCAUGGAGACAGCUAAGGAUAUGCGUCACAUA
apparent Kd [2, 7]: 21.5 nM | apparent Kd [2, 8]: 8.83 nM

UAAGUACGACAGAAGGGAUGAAAUUAUAACAAAUCAGGAUAUGUGAGUUACCAAUGCAAGCAUUACAUGAGGAUCACCCAUGUG
apparent Kd [2, 9]: 16.9 nM | apparent Kd [2, 10]: 10.1 nM

CAUGGGCUAAGACAUUAUUCGUAUUUUGAUACCAGAAAAUUGGCGUUCCCUUGGCAGCAAUAUACAUGAGGAUCACCCAUGUCCC
apparent Kd [2, 11]: 80.6 nM | apparent Kd [2, 12]: 93.8 nM

AUACACAGAGUUAGGAUAUCUACAUAAAACAAAAUAGAGAAGGAACAUGAGGAUCACCCAUGUAAUGAUCAAAC
apparent Kd [2, 7]: 9.99 nM | apparent Kd [2, 8]: 9.45 nM

CCUAACCACAAGAAGGAUGAGAUGCGGCAUUUCAUAGGAUAUUGAUCACAUGAGGAUCACCCAUGUUGCCGUAAGGCGCUAGUC
apparent Kd [2, 9]: 321 nM | apparent Kd [2, 10]: 136 nM

UAGAGCUCGCAAGGAUAUAACGCACAGAAACAUGAGGAUCACCCAUGUGGAAAGGAUCAACGUCGUUAGAAGGUGCAGAAAUAU
apparent Kd [2, 9]: 47.4 nM | apparent Kd [2, 10]: 22 nM

ACAUGAGGAUCACCCAUGUCGAAGCACGCGCCACCUUCAAGCAGAAGGAAGUGACAAGUACUAGCUUAGGAUAUGCUCAAAGGU
apparent Kd [2, 9]: 12.3 nM | apparent Kd [2, 10]: 7 nM

UGGUAGCCACACUUCAAACAUCGACAAGAUACCAGUUAAUCAACGAACCCUUGGCAGCUUCGUACAUGAGGAUCACCCAUGUGGA
apparent Kd [2, 11]: 18.2 nM | apparent Kd [2, 12]: 23 nM

UAUCGAAGGUUUAAGGAUAUCGGCAGGCUCACAUGAGGAUCACCCAUGUCGCGAACAUCGCGCUACGAGAAGGUAAUCUUGAUGCA
apparent Kd [2, 9]: 58.9 nM | apparent Kd [2, 10]: 24.3 nM

GUUGAGGGCGUGCACAUGAGGAUCACCCAUGUUCUACCUAUCGAGGAUAUAUCUGUAGGAUCAGAAUAGAAGGCGAGCAAGGUC
apparent Kd [2, 7]: 21.4 nM | apparent Kd [2, 8]: 14.8 nM

CAUGCUUGCGAGGAUAUAAGGUUCUCCCUGUUCUUAGAAGGCGCAACAUGAGGAUCACCCAUGUUCCUACCGAA
apparent Kd [2, 7]: 43 nM | apparent Kd [2, 8]: 283 nM

GACGAGAGACAGAAGGCUCGACUGUGGCUACGAGAUCUGAAAACAUGAGGAUCACCCAUGUUUCGAGAGGAUAUGUCGAAUUAU
apparent Kd [2, 7]: 129 nM | apparent Kd [2, 8]: 397 nM

CAAACCAACUAGUAAAACAACAUGAGGAUCACCCAUGUAAGAGAGGAUAUUGAAAUCGAAAGCAACAAGAAGGCUCACCAUGUA
apparent Kd [2, 9]: 19.5 nM | apparent Kd [2, 10]: 15.8 nM

CAUUGGGUCAGUUCGACAUGAGGAUCACCCAUGUAGUUAACGAGAAGGAGUACCAGCCUAAGUGACUAGGAUAUCGAUAAGUGG
apparent Kd [2, 7]: 37.3 nM | apparent Kd [2, 8]: 38.7 nM

CAGACCCGGCGGGAGGAUAUACGAGAGAACACAUGAGGAUCACCCAUGUUGCACUAAACAGCGUGGUAGAAGGCCCAUCAUCUGUA
apparent Kd [2, 9]: 56.8 nM | apparent Kd [2, 10]: 11.9 nM

CCCGUAAAGGCGGCCGCCACUGUAUGACAUGAGGAUCACCCAUGUAGGGAAAAUGCGAUGGUCGUCAGGACCGGGCCUCUGGCAU
apparent Kd [2, 5]: 23.1 nM | apparent Kd [2, 6]: 23.8 nM
